pIC50, pKi: −log10 of the molar value.

The target of data set [1] is T1, Low molecular weight protein-tyrosine phosphatase A (Mycobacterium tuberculosis) (UniProt P9WIA1).
T1 sequence (whole entry): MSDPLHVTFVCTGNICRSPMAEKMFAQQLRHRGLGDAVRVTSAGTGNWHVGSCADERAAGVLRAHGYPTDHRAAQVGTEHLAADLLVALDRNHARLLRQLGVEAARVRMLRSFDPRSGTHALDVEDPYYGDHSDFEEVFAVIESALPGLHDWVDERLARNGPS
Put plainly: Inhibition of Mycobacterium tuberculosis PTP-A using p-nitrophenyl phosphate as substrate at 25 uM measured for 10 mins by spectrofluorimetry. Summed up:
(§1)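 Single-point screen at 25 μM final compound, added from 1.0 × 10−3 M DMSO stock, with recombinant Mtb PtpA or PtpB (0.4 μg/μL final) in 20 mM imidazole pH 7.0 with 40 mM pNPP. Reaction started by adding enzyme. p-Nitrophenol release read at 410 nm every min for 10 min at 37 °C. Residual activity was taken from the absorbance difference between 6 and 2 min; two experiments, each in triplicate.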

The target in data set [2] is T2, Phosphotyrosine-protein phosphatase PTPB (Mycobacterium tuberculosis) (UniProt P96830).
T2 sequence (whole entry): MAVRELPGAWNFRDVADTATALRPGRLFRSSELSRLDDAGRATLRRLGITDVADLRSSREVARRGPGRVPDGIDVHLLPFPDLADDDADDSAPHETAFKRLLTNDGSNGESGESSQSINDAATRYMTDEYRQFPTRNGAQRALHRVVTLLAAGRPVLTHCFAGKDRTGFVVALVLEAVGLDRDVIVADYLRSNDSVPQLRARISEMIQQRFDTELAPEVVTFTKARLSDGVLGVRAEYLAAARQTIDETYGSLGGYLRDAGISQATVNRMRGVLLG
The data set is described as follows: Inhibition of Mycobacterium tuberculosis PTP-B using p-nitrophenyl phosphate as substrate at 25 uM measured for 10 mins by spectrofluorimetry. A digest of the protocol:
as §1

The target in data set [3] is T3, Low molecular weight protein-tyrosine phosphatase A (Mycobacterium tuberculosis, UniProt P9WIA1).
T3 sequence (P9WIA1 whole entry): T1 sequence (whole entry)
Put plainly: Inhibition of Mycobacterium tuberculosis PTP-A using p-nitrophenyl phosphate as substrate measured for 10 mins by spectrofluorimetry. A digest of the protocol: (§2)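 A410 read each minute over 10 min at 37 °C. Residual activity compared with wells without inhibitor; IC50 by linear regression of % inhibition against concentration. Triplicate, two independent experiments.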

The target of data set [4] is T4, Phosphotyrosine-protein phosphatase PTPB (Mycobacterium tuberculosis, UniProt P96830).
T4 sequence (P96830 whole entry): T2 sequence (whole entry)
The data set is described as follows: Inhibition of Mycobacterium tuberculosis PTP-B using p-nitrophenyl phosphate as substrate measured for 10 mins by spectrofluorimetry. A digest of the protocol: as §2

For data set [5], the target named is T5, Tyrosine-protein phosphatase non-receptor type 1 (Homo sapiens, UniProt P18031).
T5 sequence (P18031 whole entry): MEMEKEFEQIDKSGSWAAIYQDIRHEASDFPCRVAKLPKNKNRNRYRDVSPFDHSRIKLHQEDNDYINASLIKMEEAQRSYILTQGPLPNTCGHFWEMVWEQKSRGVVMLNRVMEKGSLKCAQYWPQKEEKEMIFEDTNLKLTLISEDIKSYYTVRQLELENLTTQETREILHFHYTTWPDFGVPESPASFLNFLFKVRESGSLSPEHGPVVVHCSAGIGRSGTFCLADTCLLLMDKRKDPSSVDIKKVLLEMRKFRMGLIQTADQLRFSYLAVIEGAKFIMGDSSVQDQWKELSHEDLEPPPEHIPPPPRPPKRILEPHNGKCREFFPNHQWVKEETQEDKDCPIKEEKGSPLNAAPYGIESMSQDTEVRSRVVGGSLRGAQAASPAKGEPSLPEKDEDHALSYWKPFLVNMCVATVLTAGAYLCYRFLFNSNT
The data set is described as follows: Inhibition of human PTP1B expressed in Escherichia coli BL21 DE3 using p-nitrophenyl phosphate as substrate measured for 10 mins by spectrofluorimetry.

Data set [6] concerns the target T4, Phosphotyrosine-protein phosphatase PTPB. Put plainly: Competitive inhibition of Mycobacterium tuberculosis PTP-B using p-nitrophenyl phosphate as substrate measured for 10 mins by Lineweaver-Burk plot analysis. Summed up: (§3)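 Kinetic mode determined with recombinant Mtb enzyme (PtpA or PtpB) using the screening conditions (20 mM imidazole pH 7.0, 37 °C, A410 read each minute for 10 min) but with pNPP varied over 0.5, 1.5, 3, 6, 8, 10, 15 and 25 mM. At least three inhibitor concentrations in the 5–60 μM range were used. Ki and mechanism were taken from Lineweaver–Burk double-reciprocal plots.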

The nature of data set [7]: Solubility of the compound. Type of data set: physicochemical.
Data set [8] in a line: Selectivity index, ratio of IC50 for human PTP1B to IC50 for Mycobacterium tuberculosis PTP-A. A digest of the protocol: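 Selectivity index calculated as IC50 for human PTP1B divided by IC50 for Mtb PtpA. Both IC50 values came from pNPP hydrolysis assays read at 410 nm for 10 min at 37 °C.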
Data set [9] addresses T3, Low molecular weight protein-tyrosine phosphatase A. The data set is described as follows: Competitive inhibition of Mycobacterium tuberculosis PTP-A using p-nitrophenyl phosphate as substrate measured for 10 mins by Lineweaver-Burk plot analysis. A digest of the protocol: as §3
Data set [10] addresses T1, Low molecular weight protein-tyrosine phosphatase A (Mycobacterium tuberculosis). Put plainly: Ratio of IC50 to Ki for Mycobacterium tuberculosis protein tyrosine phosphatase-A.
Data set [11] concerns the target T3, Low molecular weight protein-tyrosine phosphatase A. Put plainly: Inhibition of Mycobacterium tuberculosis PTP-A.

With `O=C(O)c1ccc(/C=C/C(=O)c2ccc3ccccc3c2)cc1`, the inhibition in data set [1] came out at 9%; in data set [2], 70%. For the same compound, the pIC50 in data set [3] is less than 4.00; in data set [4] it was 4.92; in data set [5], 2.51. This compound had a pKi in data set [6] of 5.10. The solubility result in [7] is “soluble”.

As for `O=C(/C=C/c1ccc(C(F)(F)F)cc1)c1ccc2ccccc2c1`, the inhibition in [1] stood at 43%; in [2], 37%. The pIC50 in data set [3] is 3.48; in [4] it was 3.47. Besides, the solubility result in data set [7] is on record as “soluble”.

Turning to `O=C(/C=C/c1ccc2ccccc2c1)c1ccc(Cl)s1`, the inhibition in [1] was 31%; in [2] it was 49%. Besides, the pIC50 in data set [3] was 4.49; in [4] it was 4.24; in [5], 4.00. Also, the Ratio IC50 in data set [8] amounted to 3.1. The compound further gave a pKi in data set [9] of 4.64. Also, in data set [10], the Ratio turned out to be 1.4. For the same compound, in data set [7], the solubility result was “soluble”.

Regarding `COc1cc(-c2[nH]ccc2Cl)oc1C1=C2N=C3C=C2[C@H](C(C)C)[C@H]1CCCCCCCC3` [ROSEOPHILIN], in [11], the pIC50 is 5.06.

In the case of `CCCCCC1=C/C(=C/c2[nH]c(-c3ccc[nH]3)cc2OC)N=C1C` [PRODIGIOSIN], the negative-log IC50 (pIC50) in data set [11] was 5.06.

For the compound `O=C(/C=C/c1ccc2ccccc2c1)c1ccc(Br)cc1`, the inhibition worked out at 11% in data set [1] and 42% in [2]. Further, the pIC50 was less than 4.30 in [3], 4.60 in data set [4] and 4.54 in [5]. In data set [6], this compound gave a pKi of 5.00. Moreover, the solubility entry in [7] is on record as “soluble”.

`O=C(/C=C/c1ccc2c(c1)OCO2)c1ccc([N+](=O)[O-])cc1`: the values for the inhibition in data set [1] and in data set [2] were 33% and 34%, respectively. Moreover, the results for the pIC50 in data set [3], in [4] and in data set [5] were 4.21, 4.29 and 4.64, respectively. In data set [6], the pKi is 4.89. Moreover, the solubility result in [7] is given as “soluble”.

As to `O=C(/C=C/c1ccc(Cl)cc1Cl)c1ccc2ccccc2c1`, the values for the inhibition in [1] and in [2] were 10% and 47%, respectively. The compound also showed a pIC50 in [4] of 3.38. In data set [7], the solubility entry is reported as “soluble”.

Turning to `COc1ccc(C(=O)/C=C/c2ccc(OCc3ccccc3)c(OC)c2)c(OC)c1`, the inhibition stood at 40% in data set [1] and 0% in [2]. Also, the pIC50 in [3] was 4.82; in data set [4], less than 4.00; in data set [5], 3.58. The Ratio IC50 in data set [8] stood at 18. Moreover, the pKi in data set [9] was 4.92. In addition, in [10], the Ratio was found to be 1.3. Further, the solubility entry in data set [7] is “soluble”.

On to `O=C(/C=C/c1ccc2c(c1)OCO2)c1cccc([N+](=O)[O-])c1`, for which the inhibition was 26% in [1] and 6% in [2]. Besides, the pIC50 in [3] was 4.35; in data set [4], less than 4.00; in [5] it was 3.97. The Ratio IC50 in data set [8] is 2.4. Further, the pKi in [9] was 4.54. In addition, the Ratio in data set [10] turned out to be 1.5. Moreover, the solubility result in [7] was “soluble”.

Regarding `O=C(/C=C/c1ccc2ccccc2c1)c1ccc[nH]1`, the inhibition in data set [1] came to 16%; in data set [2] it was 37%. Moreover, the pIC50 in [4] was 4.09. In addition, the solubility result in data set [7] is “soluble”.

Consider `O=C(/C=C/c1ccc([N+](=O)[O-])cc1)c1ccc2ccccc2c1`, for which the inhibition in data set [1] turned out to be 18%; in data set [2], 39%. Besides, the pIC50 in data set [4] is 4.21. The solubility result in data set [7] is given as “soluble”.

As a reminder, the inhibition is the drop in the measured response relative to a control, in per cent. Low values mean a response near the control, high ones a response far below the control. One may read the pIC50 as −log10 of the IC50, conventionally taken in molar units. The low end stands for a large IC50, the high end for a small IC50. The pKi is −log10 of the Ki, conventionally taken in molar units. Higher therefore signals a small Ki.

The record behind these values is ChEMBL document CHEMBL1944567, “Synthesis, biological evaluation, and molecular modeling of chalcone derivatives as potent inhibitors of Mycobacterium tuberculosis protein tyrosine phosphatases (PtpA and PtpB)” (J Med Chem, 2012).
